IMP-1 inhibitor = inhibitors of Pseudomonas aeruginosa IMP-1 metallo-beta-lactamase. purified IMP-1, nitrocefin hydrolysis, epi-absorbance fluorescence. inhibition, % at 5.6 µM. 290,000 tested, 0.45% active. AID 1556;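 active means inhibition above the mean plus 3 SD of all compounds in the same screening run, cut at about 4.5% in these data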;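 further: 0% = IMP-1 with DMSO and 100% = DMSO wells lacking enzyme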
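System: purified IMP-1 / Input: IMP-1 dispensed at 0.2 nM / Medium: 50 mM HEPES pH 7.1, 50 µM ZnSO4, 0.05% Brij 35 / Timing: 15 min enzyme–compound preincubation, then 25 min nitrocefin reaction, 25 °C / Technique: plate fluorescence quenching by hydrolysis product, ex 480/em 530 nm / Repeats: singlicate testing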
PfM18AAP inh-1 = blocks P. falciparum M18 aspartyl aminopeptidase | inhibition, % at 7.35 µM | 290,000 tested, 1.2% active | recombinant PfM18AAP, H-Glu-NHMec fluorogenic cleavage;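 active means inhibition above the campaign mean inhibition over all tested compounds plus 3 SD, cut at about 28% in these data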;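 further: 0% = plate median of test compound wells and 100% = 2 mM ZnCl2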
VIM-2 inh = blocks Pseudomonas aeruginosa VIM-2 metallo-beta-lactamase | purified VIM-2, nitrocefin hydrolysis, epi-absorbance fluorescence | inhibition, % at 5.6 µM | 290,000 tested, 0.89% active | AID 1527;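 active means inhibition above the mean of all tested compounds plus 3 SD, cutoff set per screening run, cut at about 7.5% in these data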;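 further: red hydrolysis product quenches plate fluorescence so inhibitors raise well fluorescence; 0% = enzyme with DMSO and 100% = DMSO without enzyme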
sPLA2-III inh = Blocks human group III sPLA2 activity; Q9NZ20; QFRET BODIPY PC-A2 liposome hydrolysis, fluorescence; inhibition, % at 12.2 µM; 370,000 tested, 0.56% active; AID 743126;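 active means inhibition above mean plus 3 SD of compounds lying within the high and low control bounds, cut at about 19% in these data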;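 further: 0% = median of test compound wells and 100% = no enzyme DMSO wells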
Target sequence (Q9NZ20 whole entry, looked up): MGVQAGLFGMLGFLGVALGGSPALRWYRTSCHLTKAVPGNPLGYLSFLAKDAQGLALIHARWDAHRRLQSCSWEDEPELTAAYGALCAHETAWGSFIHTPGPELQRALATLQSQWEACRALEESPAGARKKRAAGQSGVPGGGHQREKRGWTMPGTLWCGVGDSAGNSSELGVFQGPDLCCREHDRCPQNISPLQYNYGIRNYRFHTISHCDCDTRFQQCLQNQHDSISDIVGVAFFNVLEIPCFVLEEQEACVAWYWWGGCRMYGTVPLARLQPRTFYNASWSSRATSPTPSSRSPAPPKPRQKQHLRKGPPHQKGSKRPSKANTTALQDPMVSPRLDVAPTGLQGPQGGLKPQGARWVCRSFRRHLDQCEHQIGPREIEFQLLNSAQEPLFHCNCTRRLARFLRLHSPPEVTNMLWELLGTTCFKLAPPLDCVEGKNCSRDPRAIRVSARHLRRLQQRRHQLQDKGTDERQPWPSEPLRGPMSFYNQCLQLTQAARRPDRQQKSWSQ
PfM18AAP inh-2 = confirmation of Plasmodium falciparum M18 aspartyl aminopeptidase inhibitors; shares compounds with PfM18AAP inh-1; recombinant PfM18AAP, H-Glu-NHMec fluorogenic cleavage; inhibition, % at 7.35 µM; 2,400 tested, 28% active;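 active means mean inhibition over replicate wells above the hit cutoff set for the earlier primary screen, cut at about 29% in these data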;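 further: 0% = median of test compound wells and 100% = 2 mM ZnCl2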
CTSL1 confirm = counter-screen for PFM18AAP inhibitors: confirmation of human cathepsin L inhibitors; shares compounds with PfM18AAP inh-1; purified cathepsin L1, Z-Leu-Arg-MCA fluorescence; inhibition, % at 5.96 µM; 2,400 tested, under 10 active; AID 2178;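 active means average inhibition across replicates above the hit cutoff set in the earlier primary screen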;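 further: 0% = median of test compound wells and 100% = Z-Phe-Ala-diazomethylketone 1 µM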
* marks the source's active call; other numbers are inactive results; . = not tested or not shown. Shown are actives, neighbours in structure and some others; about 2.4% of the full set was active somewhere.

SMILES	IMP-1 inhibitor	PfM18AAP inh-1	VIM-2 inh	sPLA2-III inh	PfM18AAP inh-2	CTSL1 confirm
COC(=O)CNC(=O)CNC1(C(=O)NCCc2c[nH]c3ccccc23)CCCCC1	.	.	.	2.1	.	.
Cc1c(C(N)=O)sc2ncn(CC(=O)N(C)C3CCCCC3)c(=O)c12	-2.0	2.9	-3.8	1.1	.	.
Cc1cc(N2CCN(C(=O)c3ccco3)CC2)c2ccccc2n1	-1.5	8.1	-1.8	2.1	.	.
O=C(C1CC1)C1(C(=O)N2CCOCC2)CC(c2ccccn2)=NO1 (centres undefined)	.	.	.	11.8	.	.
O=C/C=C/c1c(-c2ccccc2)cc2oc3ccccc3cc1-2	-1.8	22.3	-4.2	12.7	.	.
CC(=O)c1cc(-c2cc(C(F)(F)F)cc(C(F)(F)F)c2)c(=O)n2c1CCC2	.	.	.	3.5	.	.
O=C(NCc1ccccc1F)C1C2C=CC3(CN(Cc4ccccc4)C(=O)C13)O2 (centres undefined)	.	.	.	9.1	.	.
CCN(CC)c1ccc(N=Cc2ccc(N(CC)CC)cc2O)cc1	-4.5	42.5*	-5.4	9.3	-22.0	-1.9
Cc1nc(NC2=NCN(CCc3ccccc3)CN2)nc2c(C)cccc12	-4.8	-13.5	5.5	.	.	.
CCc1nc(Nc2cccc(O)c2)c2oc3ccccc3c2n1	-4.6	3.4	0.2	.	.	.
O=C(C(=Cc1ccc(F)cc1)C(=O)c1ccccc1)c1ccccc1	.	.	.	-13.3	.	.
COc1cccc2c(N/N=C/c3ccc(O)c(O)c3)cc(C)nc12	-1.0	56.1*	-3.0	-10.5	31.6*	-0.9
CCOc1cc(/C=C2\CN(C)C/C(=C\c3ccc(O)c(OCC)c3)C2=O)ccc1O	-4.9	44.0*	-1.8	-9.6	10.3	7.4
Cc1cccc(N2CCN(C(=O)Cn3sc4nc(C)cc(C)c4c3=O)CC2C)c1 (centres undefined)	-3.5	49.4*	-3.7	.	16.8	-2.8
COc1ccccc1CNc1nc(C)c(C(=O)N(C)C)s1	-1.7	34.2*	-3.4	-3.0	-35.4	1.1
COc1cc(-c2nnc(SCc3cc(=O)oc4cc(O)c(O)cc34)o2)cc(OC)c1OC	-6.5	34.9*	2.2	-29.7	1.6	5.2
O=C(NNc1cccc(Cl)n1)Nc1ccccc1F	0.5	52.6*	-0.8	1.5	40.6*	-0.1
COc1ccccc1NC(=S)OCCN1CCCC12CCC(c1ccccc1)CC2 (centres undefined)	.	.	.	12.7	.	.
CCN(CC)S(=O)(=O)c1ccc(N/N=C/c2cc(OC)ccc2O)nc1	-1.0	56.6*	-3.3	-15.7	-8.7	1.0
Fc1ccc2cc(C3=CCCCC3)ncc2c1	.	.	.	-7.9	.	.
Cc1cccc(CSc2nc3[nH]ncc3c(=O)[nH]2)c1	-4.8	14.1	-2.8	-7.9	.	.
COc1cc(/C=N/Nc2nncn2/N=C/c2ccc(O)c(OC)c2)ccc1O	-1.9	62.6*	0.5	3.7	41.6*	2.0
CCOC(=O)c1sc(N2C(=O)C(O)=C(C(=O)c3ccco3)C2c2ccco2)nc1C (centres undefined)	-2.7	32.0*	-2.0	4.7	-43.4	-1.7
CC(=O)c1cc(-c2ccc(Cl)c(C(F)(F)F)c2)c(=O)n2c1CCC2	.	.	.	6.4	.	.
O=C(NCc1ccccc1F)C1CCC(CNS(=O)(=O)c2cccc3cccnc23)CC1 (centres undefined)	.	.	.	-5.7	.	.
SMILES	IMP-1 inhibitor	PfM18AAP inh-1	VIM-2 inh	sPLA2-III inh	PfM18AAP inh-2	CTSL1 confirm
Oc1ccc(/C=N/NC(=S)N/N=C/c2ccc(O)cc2)cc1	-3.7	34.5*	0.8	-5.2	6.2	19.3*
COC(=O)CN(n1cnnc1)S(=O)(=O)c1ccccc1Cl	-1.5	87.0*	-2.6	3.6	77.3*	-4.9
Cc1ccc(/C(O)=C/C(=O)C(=O)NNC(=O)C(O)(c2ccccc2)c2ccccc2)cc1	-3.4	6.5	-4.1	2.4	.	.
O=[N+]([O-])c1cccc(-c2n[nH]c(=S)n2-c2ccccc2)c1	-2.9	12.0	-0.5	.	.	.
C/C(=N\Nc1nc2ccccc2[nH]1)c1ccc(N2CCOCC2)cc1	-8.8	45.8*	-7.8	2.4	-69.3	-5.2
O=C(C1=NN[C@@H]2C(=O)N(Cc3ccccc3)C(=O)[C@H]12)c1ccc([N+](=O)[O-])cc1	-2.7	41.6*	-2.9	3.4	-3.4	8.2
CCOc1ccc(NC(=O)COC(=O)Cn2cnc3ccccc32)cc1	.	.	.	-2.5	.	.
Cc1ccc(S(=O)(=O)N2C[C@H]3[C@H]4C(=O)N(C)C(=O)[C@H]4CC(=O)[C@H]3[C@@H]2c2ccccc2F)cc1	.	.	.	-30.8	.	.
CC(C)CCN1C(=O)COc2ccccc2C1c1nnnn1-c1ccc2c(c1)OCCO2 (centres undefined)	.	.	.	-6.4	.	.
CC(C)n1c(SCC(=O)Nc2nncs2)nnc1-c1ccco1	-5.6	74.1*	-4.6	.	60.2*	-2.6
Cc1ccc(NC(=O)CCCc2ccccc2)nc1	-2.9	2.3	-1.9	-3.4	.	.
CN1CCN(S(=O)(=O)c2ccc(NN)nc2)CC1	.	.	.	-3.7	.	.
Cc1cc(C)n(-c2cc(O)c(-n3nc(C)cc3C)cc2O)n1	-3.9	45.6*	-1.2	-4.2	23.8	4.7
S=C(Nc1cc(Cl)ccc1Cl)Nn1cnnc1	-4.8	81.0*	-2.0	9.7	76.8*	5.9
Cc1cccnc1Nc1nc(-c2ccc(O)c(O)c2)cs1	-2.8	79.1*	0.1	7.9	55.2*	3.8
CC(C(=O)O)N1C(=O)C2C3c4ccccc4C(c4ccccc43)[C@@H]2C1=O (some centres undefined)	-2.0	-3.7	-1.2	0.5	.	.
N#C/C(=C\c1ccc(O)c(O)c1)C(=O)N1CCCC1	-0.6	56.2*	-2.8	-4.2	20.8	3.1
COc1ccc2nc(Nc3sc4c(c3C(N)=O)CCCC4)sc2c1	-2.6	42.2*	-2.0	17.3	-23.9	-4.5
CCNC(=S)NNC(=O)c1ccncc1	-3.4	-9.3	-2.9	2.9	.	.
COC(=O)[C@]12C[C@H](CC(=O)NCc3cccc4ccccc34)C(=O)N(Cc3ccco3)C1=C[C@H](C1CCCC1)O[C@@H]2C	.	.	.	-13.1	.	.
O=[N+]([O-])c1cccc(-c2cn(-c3ccccc3)c(=S)[nH]2)c1	-3.5	50.0*	-3.8	17.6	50.2*	-3.8
O=C(CN1CCN(S(=O)(=O)c2ccc(Cl)cc2)CC1)c1ccc(O)c(O)c1	-2.4	69.8*	7.2	.	39.4*	0.0
Nc1ccc(-n2cc(-c3ccccc3)[nH]c2=S)cc1	-2.1	44.1*	-4.2	17.5	10.5	-0.8
COc1ccc(Cl)cc1S(=O)(=O)NC(C)C(=O)NCCN1CCOCC1 (centres undefined)	.	.	.	5.0	.	.
CCc1cc(=O)oc2c3c(cc(OCC(=O)NCc4ccccn4)c12)OC(C)(C)CC3	-4.1	-1.9	-0.5	1.9	.	.
CN(CC(=O)Nn1cnnc1)S(=O)(=O)c1ccccc1	-2.0	32.3*	1.6	.	19.8	-4.6
COc1ccc(/C=N/Nc2ncc(Br)cn2)c(OC)c1	-0.1	37.9*	-2.0	4.2	-47.0	-3.4
CC1(C)CC2(CC(c3ccccc3F)c3ccc(O)c(O)c3O2)NC(=S)N1 (centres undefined)	-0.6	49.0*	-2.8	13.1	80.9*	4.5
CC(C)CNc1cccc2c1S(=O)(=O)N(Cc1cn(Cc3ccc(F)cc3)nn1)Cc1ccccc1O2	.	.	.	-4.4	.	.
COc1ccc(-c2cn(-c3ccc(C)c(C)c3)c(=S)[nH]2)cc1OC	-2.3	31.8*	-3.9	18.8	5.6	-2.4
